Assay results from ChEMBL document CHEMBL3286252, “Synthesis, biological evaluation and structure-activity relationship of new GABA uptake inhibitors, derivatives of 4-aminobutanamides” (Eur J Med Chem, 2014).

Legend:
Mus musculus [1] = assay: Antidepressant-like activity in albino Swiss (CD-1) mouse assessed as reduction in immobility time at 15 mg/kg, ip by forced swim test; format: functional; settings: route intraperitoneal
How it was run: (§1)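 Compound or vehicle was given i.p. 60 min before the test. Each mouse was placed for 6 min in a glass cylinder (25 cm high, 10 cm diameter) holding 10 cm of water at 23–25 C. Immobility, meaning passive floating, was timed over the final 4 min. 7–8 mice per group; ANOVA with Dunnett's test.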

Mus musculus [2] = assay: Toxicity in albino Swiss (CD-1) mouse assessed as decrease in locomotor activity at 30 mg/kg, ip after 60 mins; format: organism-based; parameters: dose 30 mg/kg, route intraperitoneal; settings: in vivo, 1 h
How it was run: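 Mice were pretreated i.p. with 30 mg/kg or vehicle (1% Tween 80) 60 min before testing. Each was placed alone in an IR-beam activity cage (40×40×31 cm) in a sound-attenuated room. Beam interruptions were counted over 30 min in five 6-min intervals. Analysis: repeated-measures ANOVA with Bonferroni.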

GABA transporter 3 = target: T1, GABA transporter 3 (Mus musculus, UniProt P31649); assay: Inhibition of mouse GAT3 expressed in HEK293 cells assessed as decrease in [3H]GABA uptake; format: cell-based
T1 sequence (P31649 whole entry): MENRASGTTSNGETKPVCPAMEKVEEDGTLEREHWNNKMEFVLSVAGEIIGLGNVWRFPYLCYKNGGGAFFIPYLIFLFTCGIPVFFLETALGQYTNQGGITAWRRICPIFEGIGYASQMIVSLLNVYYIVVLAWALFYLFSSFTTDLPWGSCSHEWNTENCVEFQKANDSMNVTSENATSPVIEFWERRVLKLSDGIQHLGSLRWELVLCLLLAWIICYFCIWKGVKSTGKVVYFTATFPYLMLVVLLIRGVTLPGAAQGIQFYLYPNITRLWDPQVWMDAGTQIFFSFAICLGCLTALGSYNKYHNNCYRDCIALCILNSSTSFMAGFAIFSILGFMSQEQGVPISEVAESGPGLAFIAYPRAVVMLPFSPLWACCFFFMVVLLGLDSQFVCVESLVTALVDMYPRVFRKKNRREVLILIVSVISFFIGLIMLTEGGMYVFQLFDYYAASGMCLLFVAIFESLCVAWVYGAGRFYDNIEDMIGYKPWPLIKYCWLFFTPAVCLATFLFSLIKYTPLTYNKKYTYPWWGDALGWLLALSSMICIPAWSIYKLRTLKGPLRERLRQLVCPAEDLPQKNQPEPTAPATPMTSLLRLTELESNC

Mus musculus [3] = assay: Antinociceptive activity in albino Swiss (CD-1) mouse assessed as latency time to pain reaction at 30 mg/kg, ip by hot plate test (reference value: 13.9 +/- 1.2 secs); format: functional; settings: route intraperitoneal
GABA transporter 4 = target: T2, GABA transporter 4 (Mus musculus, UniProt P31650); assay: Inhibition of mouse GAT4 expressed in HEK293 cells assessed as decrease in [3H]GABA uptake; format: cell-based
T2 sequence (P31650 whole entry): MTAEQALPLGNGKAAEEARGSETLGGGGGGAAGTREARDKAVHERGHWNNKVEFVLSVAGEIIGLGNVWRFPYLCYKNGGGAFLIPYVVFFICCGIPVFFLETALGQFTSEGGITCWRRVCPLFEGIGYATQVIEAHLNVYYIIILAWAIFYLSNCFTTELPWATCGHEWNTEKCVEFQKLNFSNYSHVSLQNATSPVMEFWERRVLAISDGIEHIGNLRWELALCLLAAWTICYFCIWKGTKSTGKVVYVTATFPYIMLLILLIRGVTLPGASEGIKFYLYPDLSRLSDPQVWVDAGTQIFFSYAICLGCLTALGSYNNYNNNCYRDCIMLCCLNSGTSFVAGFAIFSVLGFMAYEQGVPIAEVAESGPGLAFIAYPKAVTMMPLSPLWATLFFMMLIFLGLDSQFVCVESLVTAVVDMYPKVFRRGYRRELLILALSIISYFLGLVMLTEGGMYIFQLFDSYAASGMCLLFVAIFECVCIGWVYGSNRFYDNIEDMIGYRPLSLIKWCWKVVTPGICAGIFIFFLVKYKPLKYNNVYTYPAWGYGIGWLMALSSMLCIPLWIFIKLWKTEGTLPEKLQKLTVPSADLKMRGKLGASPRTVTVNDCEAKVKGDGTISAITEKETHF

[4] = target: Sodium- and chloride-dependent GABA transporter 1 (Mus musculus, UniProt P31648); assay: Inhibition of mouse GAT1 expressed in HEK293 cells assessed as decrease in [3H]GABA uptake; format: cell-based
[5] = Retardation factor of the compound using 25%NH3/MeOH/DCM/PE at ratio of 45:225:600:90 as solvent system by thin layer chromatography; format: physicochemical
Mus musculus [6] = assay: Toxicity in albino Swiss (CD-1) mouse assessed as motor impairment at 30 to 100 mg/kg, ip measured after 60 mins by rotarod test; format: organism-based; parameters: dose 30-100 mg/kg, route intraperitoneal; settings: in vivo, 1 h
How it was run: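 Mice were trained for 3 days at 18 rpm on a rod of 2 cm diameter. At least 24 h after the last training, they were given 30 or 100 mg/kg or vehicle (1% Tween 80) i.p. 60 min before testing at 6, 18, then 24 rpm. Impairment was defined as failing to stay on the rod for 1 min; mean time on the rod was recorded.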

[7] = target: Sodium- and chloride-dependent GABA transporter 1 (Mus musculus) (UniProt P31648); assay: Displacement of NO711 from mouse GAT1 expressed in HEK293 cells assessed as NO711 binding at 100 uM by LC-MS/MS analysis; format: cell-based
GABA transporter 2 = target: T3, GABA transporter 2 (Mus musculus, UniProt P31651); assay: Inhibition of mouse GAT2 expressed in HEK293 cells assessed as decrease in [3H]GABA uptake; format: cell-based
T3 sequence (P31651 whole entry): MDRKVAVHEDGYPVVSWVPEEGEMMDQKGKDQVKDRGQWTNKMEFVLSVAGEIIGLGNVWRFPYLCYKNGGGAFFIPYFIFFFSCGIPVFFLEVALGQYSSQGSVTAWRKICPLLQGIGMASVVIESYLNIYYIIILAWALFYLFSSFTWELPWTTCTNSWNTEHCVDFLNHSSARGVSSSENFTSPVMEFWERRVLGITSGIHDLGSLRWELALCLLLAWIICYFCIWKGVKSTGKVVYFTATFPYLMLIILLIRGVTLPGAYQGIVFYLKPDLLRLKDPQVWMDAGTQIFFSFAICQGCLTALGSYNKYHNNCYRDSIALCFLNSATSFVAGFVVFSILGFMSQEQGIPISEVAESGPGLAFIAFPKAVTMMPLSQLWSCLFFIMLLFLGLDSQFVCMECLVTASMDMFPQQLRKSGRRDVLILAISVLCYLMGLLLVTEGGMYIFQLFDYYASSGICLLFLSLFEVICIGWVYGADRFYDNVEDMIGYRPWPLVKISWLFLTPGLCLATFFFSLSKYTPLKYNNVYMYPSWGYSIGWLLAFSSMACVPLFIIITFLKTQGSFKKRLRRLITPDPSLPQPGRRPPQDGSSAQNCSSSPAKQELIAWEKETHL

Mus musculus [8] = assay: Antidepressant-like activity in albino Swiss (CD-1) mouse assessed as reduction in immobility time at 30 mg/kg, ip by forced swim test; format: functional; settings: route intraperitoneal; how it was run: as §1

Compound	inhibition in vivo at 15 mg/kg (Mus musculus [1])	Activity (Mus musculus [2])	IC50 (GABA transporter 3)	Time (Mus musculus [3])	IC50 (GABA transporter 4)	IC50 [4]	Rf [5]	Activity (Mus musculus [6])	Activity [7]	IC50 (GABA transporter 2)	inhibition in vivo at 30 mg/kg (Mus musculus [8])
NCCC(C(=O)NCc1ccc(Cl)cc1)N1CCN(C(c2ccccc2)c2ccccc2)CC1 (configuration not stated)	3.8%	Toxic	10.7 µM	27.5 s	12 µM	25.7 µM	0.14	Non-toxic	53%	20.9 µM	28.9%
NCCC(C(=O)NCc1ccccc1Cl)N1CCN(C(c2ccccc2)c2ccccc2)CC1 (configuration not stated)	26%	Non-toxic	10.5 µM	18.8 s	15.1 µM	20.9 µM	0.18	Non-toxic	55%	21.9 µM	38.5%
